Tests used:
[1] = Partition coefficient in octanol/water system was determined; format: physicochemical
Mus musculus [2] = experiment: Tested for the quanitity of [14C]-labeled (radioactivity) compound taken up into the liver following subcutaneous injection at a 41 mg/kg; format: functional
Summary of the method: (§1)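 Male Balb-c mice (20 ± 2 g) received ¹⁴C-labeled lipid (label on the GABA portion) sc, as diacetate salt or free amine, in 15% propylene glycol in water. Killed at 5 min; brain and liver weighed and homogenized in SDS/EDTA phosphate buffer (pH 7.6), then scintillation counted. nmol/g computed from total radioactivity. BPI = ([brain]/[liver]) × 100. Mean ± SD of three, or two, measurements.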

[3] = Ratio of the amount in brain as a percent of that present in liver at 5 min is expressed as Brain penetration index (BPI); format: functional; summary of the method: as §1
[4] = Brain-uptake index (BUI) was determined for the compound in rat; format: functional
Summary of the method: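 Rat carotid bolus: male Sprague-Dawley rats (200-300 g) under deep Nembutal anesthesia received a 0.15-mL bolus of ³H2O plus ¹⁴C-labeled compound in 0.01 M HEPES (pH 7.4) into the right carotid artery. Decapitated 5 s later; ipsilateral forebrain homogenized in SDS/urea/EDTA/phosphate buffer (pH 7.4). Duplicate aliquots counted by scintillation, corrected for quench and spillover. BUI = (¹⁴C/³H cpm) brain / (¹⁴C/³H cpm) injectate. Values uncorrected.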

Mus musculus [5] = experiment: Tested for the quanitity of [14C]-labeled (radioactivity) compound taken up into the brain following subcutaneous injection at a 41 mg/kg; format: functional; summary of the method: as §1
Mus musculus [6] = experiment: Tested for the quanitity of [14C]-labeled (radioactivity) compound taken up into the liver following subcutaneous injection at a 100 mg/kg; format: functional
Mus musculus [7] = experiment: Tested for the quanitity of [14C]-labeled (radioactivity) compound taken up into the brain following subcutaneous injection at a 100 mg/kg; format: functional
Mus musculus [8] = experiment: Percentage decrease in general motor activity with respect to vehicle-injected control in mice at a dose of 30 mg/kg after ip administration; format: functional; conditions: route intraperitoneal
[9] = Partition coefficient in octanol/water system was determined using [14C]-labeled compounds.; format: physicochemical
Mus musculus [10] = experiment: Tested for the quanitity of [14C]-labeled (radioactivity) compound taken up into the brain following subcutaneous injection; format: functional
Mus musculus [11] = experiment: Tested for the quanitity of [14C]-labeled (radioactivity) compound taken up into the liver following subcutaneous injection; format: functional
Mus musculus [12] = experiment: Tested for the quanitity of [14C]-labeled (radioactivity) compound taken up into the brain following subcutaneous injection at a 54 mg/kg; format: functional; summary of the method: as §1
Mus musculus [13] = experiment: Tested for the quanitity of [14C]-labeled (radioactivity) compound taken up into the liver following subcutaneous injection t a 54 mg/kg; format: functional; summary of the method: as §1
Mus musculus [14] = experiment: Tested for the quanitity of [14C]-labeled (radioactivity) compound taken up into the brain following subcutaneous injection at a 36 mg/kg; format: functional; summary of the method: as §1
Mus musculus [15] = experiment: Tested for the quanitity of [14C]-labeled (radioactivity) compound taken up into the liver following subcutaneous injection at a 36 mg/kg; format: functional; summary of the method: as §1
Mus musculus [16] = experiment: Tested for the quanitity of [14C]-labeled (radioactivity) compound taken up into the brain following subcutaneous injection at a 40 mg/kg; format: functional; summary of the method: as §1
Mus musculus [17] = experiment: Tested for the quanitity of [14C]-labeled (radioactivity) compound taken up into the liver following subcutaneous injection at a 40 mg/kg; format: functional; summary of the method: as §1
Mus musculus [18] = experiment: Tested for the quanitity of [14C]-labeled (radioactivity) compound taken up into the liver following subcutaneous injection at a 44 mg/kg; format: functional; summary of the method: as §1
Mus musculus [19] = experiment: Tested for the quanitity of [14C]-labeled (radioactivity) compound taken up into the brain following subcutaneous injection at a 44 mg/kg; format: functional; summary of the method: as §1

SMILES	K [9]	BPI [3] [%]	BUI [4]	Decrease (Mus musculus [8]) [%]	also measured
CCCCC/C=C/C/C=C/CCCCCCCC(=O)OCC(COC(=O)CCCN)OC(=O)CCCN (stereo in doubt; 3c (L2G2))	–	97	25.9	–	K [1]: 4.2; Activity (Mus musculus [2]): 8 nM/g; Activity (Mus musculus [5]): 7.74 nM/g
CC/C=C/C/C=C/C/C=C/CCCCCCCC(=O)OCC(COC(=O)CCCN)OC(=O)CCCN (stereo in doubt)	–	75	31.5	–	K [1]: 2.13; Activity (Mus musculus [6]): 3.79 nM/g; Activity (Mus musculus [7]): 2.81 nM/g
NCCCC(=O)O [GAMMA-AMINOBUTYRIC ACID]	0.004	0.96	2	62.1	Activity (Mus musculus [10]): 0.041 nM/g; Activity (Mus musculus [11]): 4.2 nM/g
CCCCC/C=C/C/C=C/CCCCCCCC(=O)OCC(COC(=O)CCCN)OC(=O)CCCN (stereo in doubt; 3c)	–	14	–	89.3	Activity (Mus musculus [12]): 1.32 nM/g; Activity (Mus musculus [13]): 9.19 nM/g
CC/C=C/C/C=C/C/C=C/CCCCCCCC(=O)OCC(COC(=O)CCCN)OC(=O)CCCN (stereo in doubt; 3d)	–	15	–	82.6	Activity (Mus musculus [16]): 1.07 nM/g; Activity (Mus musculus [17]): 7.86 nM/g

Second part, led by results:

K [9]	SMILES	BPI [3] [%]	BUI [4]	Decrease (Mus musculus [8]) [%]	also measured
6	CCCCCCCC/C=C/CCCCCCCC(=O)OCC(COC(=O)CCCN)OC(=O)CCCN (stereo unspecified)	17	53.2	74	Activity (Mus musculus [14]): 1.07 nM/g; Activity (Mus musculus [15]): 6.32 nM/g
8.6	CCCCCCCCCCCCCCCCCC(=O)OCC(COC(=O)CCCN)OC(=O)CCCN (stereo unspecified)	28	45.1	62.1	Activity (Mus musculus [18]): 6.92 nM/g; Activity (Mus musculus [19]): 1.89 nM/g
